High-throughput results: PubChem BioAssay, Broad Institute
Cneo AK release – causes C. neoformans cell lysis | lysis activity, % at 15 µM | adenylate kinase release luminescence, 4 h; normalised: neutral wells 0, clomiphene wells 100 | 360,000 compounds, 0.2% hits;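 active = mean lysis activity across replicates of at least 80%, whatever share of replicates individually reach that level; inactive = mean lysis activity below 80%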
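Assay system: log-phase C. neoformans yeast / Quantity: yeast cell density of 5 × 10^6 cells/mL / Medium: fresh YPD growth medium / Compound: single dose / Timing: static 4 h at 37 °C with compound, 1 h detection / Measured by: adenylate kinase release luminescence / Read-out: lysis from increased AK signal / Benchmarks: Clomiphene as positive lysis control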
FGF22 binding – FGF22 (human) thermal shift binding. 340,000 compounds, 1.5% hits. Q9HCT0. recombinant FGF22 thermal shift, SYPRO orange fluorescence; percent of sucrose octasulfate shift, DMSO zero. activity (Tm shift, normalised), % at 9.99 µM. AID 651658;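 active = mean Tm shift, scaled 0 neutral to 100 positive control, at about 1.3% or above, every replicate too, limit read from the data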
Target sequence (Q9HCT0 whole entry, looked up): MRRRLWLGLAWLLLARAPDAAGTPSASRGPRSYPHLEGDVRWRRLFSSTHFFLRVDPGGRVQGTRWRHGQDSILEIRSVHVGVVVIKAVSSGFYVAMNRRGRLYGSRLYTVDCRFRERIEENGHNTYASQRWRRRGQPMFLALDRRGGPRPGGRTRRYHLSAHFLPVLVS
PGC1a acetyl inh – modulators of PGC1a acetylation | inhibition, % at 15.6 µM | U2OS PGC1a acetylation, AlphaScreen anti-acetyl-lysine; with virally co-expressed GCN5 acetyltransferase | 350,000 compounds, 0.17% hits;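 active = every replicate shows inhibition of at least 40%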
ERAP1 HTS inh – ERAP1 (human) enzyme inhibition | Q9NZ08 | inhibition, % at 10.7 µM | AID 652197 | 340,000 compounds, 0.15% hits | recombinant ERAP1, Leu-AMC fluorescence, 60 min;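 active = mean replicate inhibition of at least 30%, or all replicates individually reaching that 30% level; inactive = mean below 30% and not every replicate reaching it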
rRNA inh HTS – inhibits bacterial ribosomal RNA function over humanized ribosomes | 350,000 compounds, 1.6% hits | AID 720706 | GFP signal change (wild-type ribosome), % (concentration not given with the values) | E. coli WT GFP vs humanized-ribosome RFP mutants, fluorescence, 24 h; hits give low values; DMSO median 0, no signal -100;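 active = significant combined selectivity score with lowered wild-type GFP, culture density cut under 30%, mutant RFP and density less affected; inactive = any of these conditions unmet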
Env fusion inh – HIV envelope-mediated fusion inhibition; HeLa-JRFL Env/CEM21 cell fusion, luciferase; inhibition, % at 12.3 µM; 360,000 compounds, 1.1% hits; AID 651610;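 active = mean replicate inhibition score of at least 50 and every replicate individually at or above 50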
A number is an active result; . = inactive; / = not tested or not shown; [ ] = another dose, or the depositor's remark. An excerpt weighted towards active compounds, which were near 3.5% of everything screened.

SMILES	Cneo AK release	FGF22 binding	PGC1a acetyl inh	ERAP1 HTS inh	rRNA inh HTS	Env fusion inh
Cn1nc(C(F)(F)F)c2cc(NC(=O)OCc3ccc(C(C)(C)C)cc3)sc21	.	/	.	/	/	.
Cc1noc(C)c1NC(=O)Nc1ccc2c(c1)C(=O)N([C@@H](C)CO)C[C@H](C)[C@H](CN(C)S(=O)(=O)c1ccc(F)cc1)OCCCC[C@H](C)O2	.	/	.	.	.	55[16.7 µM]
CCOc1ccc(C(C)(C)C)cc1S(=O)(=O)Nc1ccncc1	.	.	/	.	.	.
O=C(NCCN1CCOCC1)c1c(O)nc2ccccn2c1=O	.	.	.	.	.	.
COc1ccc(C(=O)N/C(=C/c2cccs2)C(=O)NC(C)(C)C)cc1OC	.	.	67	.	.	.
CC(C)C(NC(=O)c1ccccc1Br)c1ccccc1 (stereo not given)	/	43	/	.	.	.
Cc1cc(C)c2oc(C(=O)Nc3ccc(S(=O)(=O)Nc4nccs4)cc3)cc(=O)c2c1	/	43	.	.	.	.
COc1ccc(NS(=O)(=O)c2cccc3cccnc23)cc1OC	/	.	/	.	.	.
O=C(Nc1ccncc1)c1cccc2ccccc12	.	.	.	/	.	.
Nc1nc(SCc2ccccn2)c2ncn(C3CCCC3)c2n1	.	.	.	.	.	/
COc1ccccc1-c1cc(C(F)(F)F)nc(S(=O)(=O)CCCC(=O)NCc2ccc(F)cc2)n1	/	1.4	/	.	.	.
Cc1ccc(C(F)(F)F)cc1NC(N)=S	/	44	/	.	.	.
C=CC[N+](C)(C)CCCNC(=O)/C=N/O	/	.	/	69.2	.	.
CC(=NNC(=S)N1CC2CCC(CC2)C1)c1cnccn1	/	.	/	.	.	.
C[C@@H]1CN([C@@H](C)CO)C(=O)Cc2cc(NC(=O)Cc3ccccc3)ccc2O[C@H]1CN(C)C(=O)NC1CCCCC1	.	.	.	.	.	.
CC(=O)N1[C@H](CO)[C@H](c2ccc(-c3cccc(F)c3)cc2)[C@@H]1CNC(=O)C1CC1	.	/	.	/	.	/
COc1ccc(/C=N\NC(=O)c2ccccc2[N+](=O)[O-])cc1COc1c(F)c(F)c(F)c(F)c1F	.	4.1	/	.	.	.
O=C(c1cccc([N+](=O)[O-])c1)N1CCN(c2cccc(Cl)c2)CC1	/	/	/	/	/	.
COc1ccccc1/C=C/C(=O)Nc1ccc(S(=O)(=O)Nc2cc(C)on2)cc1	.	.	.	.	-35	.
CC1CCCN(c2nc3ccccc3nc2C(C#N)S(=O)(=O)c2ccccc2)C1 (stereo not given)	.	/	.	/	/	.
CCCCOP(=O)(c1ccc(N(C)C)cc1)C(O)c1ccc(N(C)C)cc1 (stereo not given)	.	.	.	.	.	.
COc1ccc(OC)c(/C=N/NC(=O)c2cc[n+](CC(=O)c3ccccc3)cc2)c1	.	.	.	37	.	/
Cc1cccc(NC(=O)C2CCCN2C(=O)OCC(C)C)c1C (stereo not given)	.	/	.	.	.	.
COc1ccc(NC(=S)NNC(=O)COc2ccc(Cl)cc2Cl)cc1	/	/	/	/	/	.
COc1ccc(NC(=O)C2CC3C=CC2C3)c([N+](=O)[O-])c1 (stereo not given)	/	.	/	.	-22	.
SMILES	Cneo AK release	FGF22 binding	PGC1a acetyl inh	ERAP1 HTS inh	rRNA inh HTS	Env fusion inh
Cc1cccn2c(=O)c3cc(C(=O)NCc4cccnc4)c(=N)n(CC4CCCO4)c3nc12 (stereo not given)	.	.	/	86.3	.	.
CCc1ccc(S(=O)(=O)Nc2ccc(N3CCN(C)CC3)cc2)cc1	.	.	.	/	.	.
CN(C)c1ccc(/C=[N+](\[O-])C(C)(C)/C=N/O)cc1	.	/	.	/	/	.
COc1ccccc1C#Cc1ccc2c(c1)O[C@H](CN(C)Cc1ccncc1)[C@@H](C)CN([C@@H](C)CO)S2(=O)=O	.	.	.	.	.	48[16.7 µM]
CC(=O)c1c(C)[nH]c(C(=O)COC(=O)c2cc(S(=O)(=O)N(C)c3ccccc3)ccc2Cl)c1C	/	.	/	.	-28	.
COc1ccc(NC(=O)c2sccc2SCc2cccc(C(F)(F)F)c2)cc1	.	/	.	/	/	80.0
COc1ccccc1NC(=O)c1cc[n+](C)cc1	.	.	.	103	.	.
CCCC(=O)Nc1ccc2c(c1)OC[C@H](C)N(Cc1ccncc1)C[C@H](C)[C@@H](OC)CN(C)C2=O	/	.	.	.	.	/
CCCCCCCCC(=O)O	.	/	66	/	/	/
C[C@@H]1CN([C@H](C)CO)C(=O)c2cccc(NC(=O)C3CC3)c2O[C@@H]1CN(C)Cc1ccncc1	.	.	/	.	.	.
CCOc1ccc(NC(=O)CSc2nc(=O)n(CCCN3CCOCC3)c3c2CCC3)cc1	.	.	.	.	.	.
O=S(=O)(c1cccc2cccnc12)N1CCN(Cc2ccc3c(c2)OCO3)CC1	/	/	.	/	/	/
Cc1ccc2nc(-c3cccnc3)c(Nc3ccccc3C)n2c1	.	.	.	/	.	.
COC(=O)C1=C(C(=O)OC)[C@]2([C@H]3CC=CCN[C@@H](Cc4ccccc4)C(=O)N3Cc3ccccc3)C=C[C@H]1O2	.	.	.	.	.	58.2
COc1ccc(NC(=O)Nc2ccc3c(c2)CC(=O)N([C@@H](C)CO)C[C@@H](C)[C@H](CN(C)Cc2ccc4c(c2)OCO4)O3)cc1	.	.	.	.	.	.
CCC(=O)N1CCN(c2ccc(-n3c(=O)ccc4cnc5ccc(-c6cnc7ccccc7c6)cc5c43)cc2C(F)(F)F)CC1	/	.	/	/	.	59.2
CCOC(=O)C1(CCc2ccccc2)CCN(C(=O)CCc2cnn(C)c2)CC1	/	44.2	.	.	.	.
CCCCCn1c(=O)[nH]c2cc(C(=O)N3CCN(Cc4ccc5c(c4)OCO5)CC3)ccc2c1=O	.	/	/	/	/	67
Cc1cc(C)cc(N(C(=O)c2sc(C)nc2C)C(C(=O)NCc2ccco2)c2ccccc2)c1 (stereo not given)	.	.	.	.	.	/
CC12CCC(C(N)=O)(c3nc4ccccc4nc31)C2(C)C (stereo not given)	.	/	.	/	/	/
CC(C(=O)c1ccccc1)C(O)c1ccccn1 (stereo not given)	.	43.9	.	.	.	.
S=C(NCC1CCCO1)NC1CCCCC1 (stereo not given)	/	43	/	.	.	.
Cc1ccccc1CCN(C(=O)c1csnn1)C(C(=O)NC1CCCC1)c1ccncc1 (stereo not given)	.	.	/	.	.	79
CC(C)n1cnc2c(NCc3ccccc3)cc(Cc3ccc(F)cc3)cc21	.	.	.	.	-21	.
CN(CCc1ccccn1)C(=O)CCc1nnc(CCCc2ccccc2)o1	/	.	/	.	.	.
COc1cc(/C=C2\SC(=O)N(c3ccc(Cl)cc3)C2=O)cc([N+](=O)[O-])c1O	/	/	.	.	.	.
CCOc1ccc(C(C)=O)cc1CSc1nc2nc(C)cc(C)n2n1	/	43	/	.	.	.
CCCc1nc2ccc(C)cn2c1Cc1ccccc1	.	.	.	.	.	.
NC(=O)c1cc(C(=O)c2ccc(Cl)cc2)c[nH]1	/	.	.	.	-23	.
